Bioassay records (PubChem)
Hits are enriched below; roughly 1.6% of the tested compounds scored in any of these assays.
pCIP destab = lowers stability of the mouse p/CIP coactivator protein | Q05BA5 | F442A p/CIP-EGFP cells, EGFP fluorescence, 16 h | decrease of EGFP signal, % at 10 µM | hit rate 0.01% among 290,000;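 active means EGFP signal decrease of at least 30% at 10 µM or well 3 SD below plate mean, unless failing retest; inactive means the rest, including hits failing retest or dose response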
MsrA inh = bovine MsrA inhibition | inhibition, % at 15.5 µM | hit rate 0.75% among 360,000 | purified bovine MsrA, absorbance read-out | AID 651718
SKN-1 inh = inhibitors of C. elegans SKN-1; C. elegans VP596 Pgst-4::GFP/RFP ratio, acrylamide-induced, 24 h; hit rate 0.49% among 360,000; inhibition, % at 21.8 µM;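 active means interference check ratio from 0.5 to 1.5 plus GFP to RFP signal ratio inhibition reaching or exceeding a fixed threshold, cut at about 30% in these data, passing the limit was not always enough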
MT1-MMP act inh = inhibitors of human MT1-MMP activation; P50281; HT1080 RFP-PRO-GFP cells, GFP/RFP ratio fluorescence, overnight; percent of plate control window, DMSO zero; GFP/RFP ratio change, % at 20 µM; hit rate 0.061% among 360,000; AID 651647;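 active means GFP/RFP ratio change of at least 30% with cell ATP level not reduced by more than half and red fluorescence within 50% of control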
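Test system: HT1080 RFP-PRO-GFP cells; Benchmarks: DMSO and RFP-L50D-GFP cell wells; Timing: cells overnight before dosing, compound overnight, 37 °C, 5% CO2; Compound: one 20 µM compound dose with 1% DMSO; Read-out: GFP/RFP fluorescence ratio.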
MsrA act = bovine methionine sulfoxide reductase A activation; purified bovine MsrA, absorbance read-out; activation, % at 10.6 µM; hit rate 0.3% among 360,000; in the data active means activation above about 7.5%
MsrA inh confirm = confirmation of bovine MsrA inhibitors; purified bovine MsrA, absorbance read-out; hit rate 41% among 2,300; inhibition, % at 15.5 µM; shares compounds with MsrA inh; AID 651822;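 further: coupled to thioredoxin reductase with NADPH and selenocystamine and DMSO as substrate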
Of the large screens only hits and unclear results are named; the others gave an inactive call (follow-up assays come after a bar, where shown). Unless noted, no stated cut-off is given here; in the data, active means inhibition above about 4.5%; inactive means the rest.

CC(C)C[C@H](NC(=O)N1CCOCC1)C(=O)N1CCC[C@H]1C(=O)NCc1ccccc1	none (no result: pCIP destab, SKN-1 inh, MT1-MMP act inh, MsrA act)
Brc1ccc2nc(-c3ccc(CN4CCC5(CC4)CNc4ccccc45)cc3)c(-c3ccccc3)nc2c1	none (no result: pCIP destab, SKN-1 inh, MT1-MMP act inh, MsrA act)
COc1ccc(-c2nn(CCC(=O)O)cc2/C=C2\SC(N)=NC2=O)cc1OC	MsrA inh 5.6 | MsrA inh confirm inactive
Cc1ccc2nc(/C(C#N)=N/O)[nH]c2c1	MsrA inh 5.1 | MsrA inh confirm inactive
COC(=O)c1ccsc1NC(=O)CN1CCN(Cc2ccc3c(c2)OCO3)CC1	none
CC1(C)Cc2c(cnn2-c2ccc(F)cc2)C(NC(=O)c2ccc(=O)oc2)C1 (stereo not drawn)	MsrA inh 6.4 | MsrA inh confirm 5.5
O=c1/c(=C/c2ccccn2)sc2n1CN(c1ccccc1)CN=2	MsrA inh 4.8 | MsrA inh confirm inactive
O=C1N=C(N2C=CC(=C3C=CNC=C3)C=C2)/C(=C/N=NC(=O)c2ccccc2)S1	MsrA inh 10.6 | MsrA inh confirm 10.7
CCCCc1c(-c2ccccc2OC)ncn1Cc1ccc(OC)cc1	none (no result: pCIP destab, SKN-1 inh, MT1-MMP act inh, MsrA act)
O=C(Nc1nc2ccc(S(=O)(=O)N3CCCC3)cc2s1)c1cccs1	none
O=C(NCc1ccccc1)[C@H]1CCCN1C(=O)[C@H]1CCCN1C(=O)c1ccccc1C(F)(F)F	none (no result: pCIP destab, SKN-1 inh, MT1-MMP act inh, MsrA act)
COc1cc(/C=N/NC(=S)NCCN2CCOCC2)ccc1O	MsrA inh 7.4 | MsrA inh confirm 5.2
Cc1ccc(/C=N/N=C2/NC(=O)CS2)o1	MsrA inh 5.5 | MsrA inh confirm inactive
O=S(=O)(Nc1ccc2cn[nH]c2c1)c1cc(Br)ccc1Br	MsrA inh 6.2 (no result: pCIP destab) | MsrA inh confirm inactive
CCOC(=O)N/N=C/c1ccc(N2CCOCC2)s1	MsrA inh 5.3 | MsrA inh confirm 5.7
O=c1c2ccccc2sc2ccc(Cl)cc12	none
O=C(N/N=C/c1ccc(N2CCOCC2)cc1)c1ccncc1	MsrA inh 5.0 (no result: pCIP destab) | MsrA inh confirm 5.0
CC(C)NC(=S)N/N=C/c1ccc(N2CCOCC2)cc1	MsrA inh 7.0 | MsrA inh confirm 5.4
CC(=O)Nc1ccc(NC2=C/C(=N/S(=O)(=O)c3cccs3)c3ccccc3C2=O)cc1	MsrA inh 47.0 | MsrA inh confirm 44.1
CNC1=C(N(C(C)=O)c2ccc(Br)cc2)C(=O)c2ccccc2C1=O	MsrA inh 36.4 | MsrA inh confirm 5.5
O=[N+]([O-])c1ccc(O)c(C=NNc2ccc(S(=O)(=O)O)cc2)c1	MsrA inh 5.3 (no result: pCIP destab) | MsrA inh confirm 6.2
O=[N+]([O-])c1cccc(-c2ccc(C(=S)N3CCOCC3)o2)c1	MsrA inh 5.1 | MsrA inh confirm 5.6
CCOC(=O)C1=C(C(=O)OCC)C2N(Cc3ccc(C#N)cc3)c3ccccc3[C@@]23C[C@@H](C(=O)OC)N(S(=O)(=O)c2c(C)noc2C)C3=N1 (stereo partly drawn)	none (no result: pCIP destab, SKN-1 inh, MT1-MMP act inh, MsrA act)
COC(=O)c1[nH]c2ccc(F)cc2c1NS(=O)(=O)c1ccc(OC)cc1OC	none
O=C(O)CC1S/C(=N/N=C/C=C/c2ccccc2)NC1=O (stereo not drawn)	MsrA inh 9.2 | MsrA inh confirm 7.8
CN(Cc1cccs1)c1ncnc2sccc12	none
COCCN1CCCc2nc(-c3ccc(Br)cc3)ccc21	none (no result: pCIP destab, SKN-1 inh, MT1-MMP act inh, MsrA act)
CCOC(=O)N1CCN(C(=O)C[C@H]2C[C@@]3(C(=O)OC)C(=C[C@H](COCc4ccccc4)O[C@@H]3C)N(Cc3ccc4c(c3)OCO4)C2=O)CC1	none (no result: pCIP destab, SKN-1 inh, MT1-MMP act inh, MsrA act)
c1ccc(-c2noc(-c3cccnc3)n2)cc1	none
Cc1cc(=O)[nH]c(N/N=C/c2sccc2C)n1	MsrA inh 4.8 | MsrA inh confirm 5.3
N#CC(C#N)=C1NC(N)=C(C#N)C(c2ccccc2)=C1C#N	MsrA inh 7.2 | MsrA inh confirm 6.7
COc1ccccc1C(=O)N/C(=C\c1cn(C)c2ccccc12)C(=O)NCCN1CCOCC1	none (no result: pCIP destab)
Cc1cc2c(nc1C)CCCN2S(=O)(=O)c1ccc(C(F)(F)F)cc1	none (no result: pCIP destab, SKN-1 inh, MT1-MMP act inh, MsrA act)
CN1C(=O)/C(=C/c2ccccc2OCc2ccc(C(=O)O)cc2)NC1=S	none
C[C@@H]1C=CCCO[C@]12C(=O)N(Cc1ccc(Br)cc1)c1ccccc12	none (no result: pCIP destab, SKN-1 inh, MT1-MMP act inh, MsrA act)
O=C(O)c1ccc(N(c2ccccc2)c2ccccc2)cc1	MsrA inh 5.1 | MsrA inh confirm inactive
Cc1cc(C)nc(Nc2ccc(N3CCOCC3)cc2)n1	none
Cc1cc2cc(CNC(=O)COc3ccccc3)ccc2n1C	none
COc1ccc(C=NNC(=O)c2ccccc2NS(=O)(=O)c2cccs2)cc1O	MsrA inh 5.1 (no result: pCIP destab) | MsrA inh confirm inactive
C[C@H](CO)N1C[C@H](C)[C@@H](CN(C)C(=O)Nc2cccc(Oc3ccccn3)c2)OCc2cn(nn2)CCCC1=O	none (no result: pCIP destab, SKN-1 inh, MT1-MMP act inh, MsrA act)
CCn1c2ccccc2c2cc(NC(=O)CSc3nnc(-c4cccc(OC)c4)n3N)ccc21	none
COC(=O)c1cccc(Nc2ncnc3ccc(C)cc23)c1	none
CCNC(=S)N/N=C/c1cccc(/C=N/NC(=S)NCC)c1	none
CCOC(=O)C1=CCN(S(=O)(=O)c2ccc([N+](=O)[O-])cc2)C1c1ccc(C)cc1 (stereo not drawn)	none (no result: pCIP destab, SKN-1 inh, MT1-MMP act inh, MsrA act)
CC(=O)O[C@H]1C[C@@H](n2cnc3c(Cl)ncnc32)[C@@H]2OC(C)(C)O[C@@H]21	none (no result: pCIP destab, SKN-1 inh, MT1-MMP act inh, MsrA act)
COc1cccc(/C=N/NC(=O)c2cc3c(OC)c(OC)ccc3[nH]2)c1OC	MsrA inh 6.3 | MsrA inh confirm 4.6
O=C(O)CNC(=O)CC1S/C(=N/N=C/c2ccccc2O)NC1=O (stereo not drawn)	MsrA inh 7.5 | MsrA inh confirm inactive
COC(=O)C1=C(C)N(C)C(=NCc2ccc(OC)cc2)NC1c1cccc(C(F)(F)F)c1 (stereo not drawn)	none (no result: pCIP destab, SKN-1 inh, MT1-MMP act inh, MsrA act)
NS(=O)(=O)c1ccc(-c2ccc(C=O)o2)cc1	MsrA inh 4.7 | MsrA inh confirm inactive
O=c1oc2ccccc2c2c1cnc1ccccc12	MsrA inh 16 (no result: pCIP destab) | MsrA inh confirm 15
O=[N+]([O-])c1cc(/C=N/n2c(-c3cccnc3)n[nH]c2=S)ccc1Cl	MsrA inh 12 | MsrA inh confirm 6.8
COCCCNC(=O)C[C@H]1C[C@@]2(C(=O)OC)C(=C[C@H](COCc3ccccc3)O[C@@H]2C)N(Cc2ccc3c(c2)OCO3)C1=O	none (no result: pCIP destab, SKN-1 inh, MT1-MMP act inh, MsrA act)
COC(=O)[C@]12C[C@H](CC(=O)N3CCCC3)C(=O)N(Cc3ccccc3)C1=C[C@H](C(C)C)O[C@@H]2C1CC1	none (no result: pCIP destab, SKN-1 inh, MT1-MMP act inh, MsrA act)
COc1cccc(/C=C2\SC(=O)N(CC(=O)NC3CCS(=O)(=O)C3)C2=O)c1 (stereo not drawn)	MsrA inh 4.8 | MsrA inh confirm inactive
Cc1ccc(C2NC(=O)c3n[nH]c(C)c32)cc1 (stereo not drawn)	none (no result: pCIP destab, SKN-1 inh, MT1-MMP act inh, MsrA act)
O=C1NC[C@H](Cc2ccc(O)cc2)N(C[C@@H]2CCCN2C[C@H](Cc2ccccc2)N2C[C@H](Cc3ccccc3)N(CC3CCCCCC3)C(=O)C2=O)C1=O	none (no result: pCIP destab)
COC(=O)[C@]12C[C@H](CC(=O)NCc3ccc(C)o3)C(=O)N(Cc3ccccc3)C1=C[C@H](C(C)(C)C)O[C@@H]2C	none (no result: pCIP destab, SKN-1 inh, MT1-MMP act inh, MsrA act)
COCCn1c(SCC(=O)c2c(N)n(C3CC3)c(=O)[nH]c2=O)nnc1-c1ccc(Cl)cc1	MsrA inh 6.0 (no result: pCIP destab) | MsrA inh confirm inactive
